Test results taken from ChEMBL document CHEMBL1125107, “Cephalosporin 3'-quinolone esters with a dual mode of action” (J Med Chem, 1990).
In brackets after ≈: the same amount, converted by molar mass.

Assays:
Assay type in all cases: functional
Pseudomonas aeruginosa [1] = assay: Evaluated for the minimum inhibitory concentration against Pseudomonas aeruginosa 18S/H ( Class Id beta-lactamase overproducer)
Outline: (§1)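 MIC by serial 2-fold dilution in Mueller-Hinton broth; results given as minimum inhibitory concentrations (nmol/mL).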

Staphylococcus aureus [2] = assay: Minimum inhibitory concentration against Staphylococcus aureus 95 (Methicillin-resistant, high-level beta-lactamase producer)
Outline: (§2)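 Serial 2-fold broth dilution in Mueller-Hinton broth, run by standard methodology; read-out is the minimum inhibitory concentration (MIC).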

Proteus vulgaris [3] = assay: Minimum inhibitory concentration against Proteus vulgaris 1028 BC (Class Ic beta-lactamase overproducer)
Outline: (§3)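 Broth MIC determination: serial 2-fold dilutions in Mueller-Hinton broth by standard methodology; the lowest concentration inhibiting growth is reported as the MIC, in nmol/mL.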

Pseudomonas aeruginosa [4] = assay: Evaluated for the minimum inhibitory concentration against Pseudomonas aeruginosa ATCC 27853; outline: as §1
Streptococcus pyogenes [5] = assay: Minimum inhibitory concentration against Streptococcus pyogenes 4; outline: as §3
Streptococcus pneumoniae [6] = assay: Minimum inhibitory concentration against Streptococcus pneumoniae 6301; outline: as §3
Pseudomonas aeruginosa [7] = assay: Evaluated for the minimum inhibitory concentration against Pseudomonas aeruginosa 18S/H (Class Id beta-lactamase overproducer); outline: as §1
Pseudomonas aeruginosa [8] = assay: Minimum inhibitory concentration against Pseudomonas aeruginosa ATCC 27853; outline: as §3
Proteus vulgaris [9] = assay: Evaluated for the minimum inhibitory concentration against Proteus vulgaris 1028 BC (Class Ic beta-lactamase overproducer; outline: as §1
Staphylococcus aureus [10] = assay: Evaluated for the minimum inhibitory concentration against Staphylococcus aureus 1059B ( inducible, high level beta-lactamase producer); outline: as §2
Escherichia coli [11] = assay: Evaluated for in Vitro activity against Escherichia coli DC-O; outline: as §1
Micrococcus luteus = assay: Evaluated for in Vitro activity against Micrococcus luteus PCI; outline: as §1
Streptococcus pneumoniae [12] = assay: Evaluated for in Vitro activity against Streptococcus pneumoniae 6301; outline: as §1
Staphylococcus aureus [13] = assay: Evaluated for the minimum inhibitory concentration against Staphylococcus aureus 95 (Methicillin-resistant, high-level beta-lactamase producer); outline: as §2
Streptococcus pyogenes [14] = assay: In vitro antibacterial activity was determined against Streptococcus pyogenes 4; outline: as §3
Streptococcus pneumoniae [15] = assay: In vitro antibacterial activity was determined against Streptococcus pneumoniae 6301; outline: as §3
Proteus mirabilis = assay: In vitro antibacterial activity was determined against Proteus mirabilis 90; outline: as §1
Staphylococcus aureus [16] = assay: In vitro antibacterial activity was determined against Staphylococcus aureus 1059B ( inducible, high level beta-lactamase producer); outline: as §3
Streptococcus pyogenes [17] = assay: Evaluated for the in vivo activity in mice against streptococcus pyogenes 4
Escherichia coli [18] = assay: Evaluated for the minimum inhibitory concentration against Escherichia coli UB 1005; outline: as §1
Escherichia coli [19] = assay: Evaluated for the in vivo activity in mice against Escherichia coli 257
Serratia marcescens = assay: In vitro antibacterial activity was determined against Serratia marcescens 1071; outline: as §3
Citrobacter freundii = assay: In vitro antibacterial activity was determined against Citrobacter freundii BS-16; outline: as §1
Staphylococcus aureus [20] = assay: In vitro antibacterial activity was determined against Staphylococcus aureus ATCC 29213 (inducible, low level beta-lactamase producer); outline: as §2
Staphylococcus aureus [21] = assay: In vitro antibacterial activity was determined against Staphylococcus aureus 1059B (inducible, high level beta-lactamase producer); outline: as §2
Escherichia coli [22] = assay: In vitro antibacterial activity was determined against Escherichia coli TEM-1 (TEM-1 (class IIIa) beta-lactamase producer); outline: as §1
Enterococcus faecalis = assay: In vitro antibacterial activity was determined against Enterococcus faecalis ATCC 29212; outline: as §1
Staphylococcus aureus [23] = assay: In vitro antibacterial activity was determined against Staphylococcus aureus 95 (Methicillin-resistant, high-level beta-lactamase producer); outline: as §2
Enterobacter cloacae [24] = assay: In vitro antibacterial activity was determined against Enterobacter cloacae P99 (Class Ia beta-lactamase overproducer); outline: as §1
Proteus vulgaris [25] = assay: In vitro antibacterial activity was determined against Proteus vulgaris 1028 BC (Class Ic beta-lactamase overproducer; outline: as §1
Pseudomonas aeruginosa [26] = assay: In vitro antibacterial activity was determined against Pseudomonas aeruginosa 18S/H (Class Id beta-lactamase overproducer); outline: as §3
Escherichia coli [27] = assay: Evaluated for the minimum inhibitory concentration against Escherichia coli TEM-1; outline: as §2
Proteus vulgaris [28] = assay: Evaluated for the minimum inhibitory concentration against Proteus vulgaris 1028 BC; outline: as §2
Enterobacter cloacae [29] = assay: Evaluated for the minimum inhibitory concentration against Enterobacter cloacae P99; outline: as §2

SMILES	MIC (Staphylococcus aureus [2])	MIC (Proteus vulgaris [3])	MIC (Streptococcus pyogenes [5])	MIC (Streptococcus pneumoniae [6])	MIC (Pseudomonas aeruginosa [7])	MIC (Pseudomonas aeruginosa [8])	MIC (Proteus vulgaris [9])	further results
CCN1CCN(C(=O)NC(C(=O)N[C@@H]2C(=O)N3C(C(=O)O)=C(COC(=O)c4cn(CC)c5cc(N6CCSCC6)c(F)cc5c4=O)CSC23)c2ccccc2)C(=O)C1=O (some centres not stated)	1 µg/mL (≈ 1.18 µM)	64 µg/mL (≈ 75.3 µM)	0.016 µg/mL (≈ 0.0188 µM)	0.125 µg/mL (≈ 0.147 µM)				MIC (Pseudomonas aeruginosa [1]): 32 µg/mL (≈ 37.7 µM); MIC (Pseudomonas aeruginosa [4]): 64 µg/mL (≈ 75.3 µM)
CCn1cc(C(=O)OCC2=C(C(=O)O)N3C(=O)[C@@H](NC(=O)/C(=N/OC)c4csc(N)n4)C3SC2)c(=O)c2cc3c(cc21)OCO3 (some centres not stated)	4 µg/mL (≈ 6.09 µM)				16 µg/mL (≈ 24.4 µM)	128 µg/mL (≈ 195 µM)	0.25 µg/mL (≈ 0.381 µM)	
CN1CCN(c2c(F)cc3c(=O)c(C(=O)OCC4=C(C(=O)O)N5C(=O)[C@@H](NC(=O)/C(=N/OC(C)(C)C(=O)O)c6csc(N)n6)C5SC4)cn(CCF)c3c2F)CC1 (some centres not stated)	4 µg/mL (≈ 4.78 µM)		0.5 µg/mL (≈ 0.597 µM)	0.5 µg/mL (≈ 0.597 µM)	> 128 µg/mL	8 µg/mL (≈ 9.56 µM)	0.5 µg/mL (≈ 0.597 µM)	
CCn1cc(C(=O)OCC2=C(C(=O)O)N3C(=O)[C@@H](NC(=O)COc4ccccc4)C3SC2)c(=O)c2cc(F)c(N3CCSCC3)cc21 (some centres not stated)	0.5 µg/mL (≈ 0.732 µM)	1 µg/mL (≈ 1.46 µM)	4 µg/mL (≈ 5.86 µM)	2 µg/mL (≈ 2.93 µM)	64 µg/mL (≈ 93.7 µM)	128 µg/mL (≈ 187 µM)		MIC (Staphylococcus aureus [10]): 0.25 µg/mL (≈ 0.366 µM)
CO/N=C(/C(=O)N[C@@H]1C(=O)N2C(C(=O)O)=C(CO)CSC12)c1csc(N)n1 (some centres not stated)								MIC (Escherichia coli [11]): 0.597 µM (≈ 0.247 µg/mL); MIC (Micrococcus luteus): 0.597 µM (≈ 0.247 µg/mL); MIC (Streptococcus pneumoniae [12]): 0.0746 µM (≈ 0.0308 µg/mL)
CCn1cc(C(=O)OCC2=C(C(=O)O)N3C(=O)[C@@H](NC(=O)/C(=N/OC)c4csc(N)n4)C3SC2)c(=O)c2ccc(C)nc21 (some centres not stated)	8 µg/mL (≈ 12.7 µM)	4 µg/mL (≈ 6.37 µM)			64 µg/mL (≈ 102 µM)	> 128 µg/mL		
CN1CCN(c2c(F)cc3c(=O)c(C(=O)OCC4=C(C(=O)O)N5C(=O)[C@@H](NC(=O)/C(=N/OCC(=O)O)c6csc(N)n6)C5SC4)cn(CCF)c3c2F)CC1 (some centres not stated)			0.5 µg/mL (≈ 0.618 µM)	0.5 µg/mL (≈ 0.618 µM)		32 µg/mL (≈ 39.6 µM)	0.25 µg/mL (≈ 0.309 µM)	MIC (Pseudomonas aeruginosa [1]): 4 µg/mL (≈ 4.95 µM); MIC (Staphylococcus aureus [13]): 1 µg/mL (≈ 1.24 µM)
CCn1cc(C(=O)OCC2=C(C(=O)O)N3C(=O)[C@@H](NC(=O)COc4ccccc4)C3SC2)c(=O)c2ccc(C)nc21 (some centres not stated)								MIC (Streptococcus pyogenes [14]): 0.063 µg/mL (≈ 0.109 µM); MIC (Streptococcus pneumoniae [15]): < 0.008 µg/mL; MIC (Proteus mirabilis): 32 µg/mL (≈ 55.3 µM); MIC (Staphylococcus aureus [16]): 0.5 µg/mL (≈ 0.864 µM)
CO/N=C(\C(=O)N[C@@H]1C(=O)N2C(C(=O)O)=C(COC(C)=O)CS[C@H]12)c1csc(N)n1 [CEFOTAXIME]	32 µg/mL (≈ 70.3 µM)		< 0.008 µg/mL	0.016 µg/mL (≈ 0.0351 µM)	128 µg/mL (≈ 281 µM)	64 µg/mL (≈ 141 µM)	16 µg/mL (≈ 35.1 µM)	ED50 (Streptococcus pyogenes [17]): 5.2 mg/kg; MIC (Escherichia coli [18]): 0.06 µg/mL (≈ 0.132 µM); ED50 (Escherichia coli [19]): 1.7 mg/kg
CCn1cc(C(=O)O)c(=O)c2cc(F)c(-n3cccc3)cc21 [IRLOXACIN]								MIC (Serratia marcescens): 0.5 µg/mL (≈ 1.67 µM); MIC (Citrobacter freundii): 64 µg/mL (≈ 213 µM); MIC (Staphylococcus aureus [20]): 0.125 µg/mL (≈ 0.416 µM); MIC (Staphylococcus aureus [21]): 0.125 µg/mL (≈ 0.416 µM); MIC (Escherichia coli [22]): 1 µg/mL (≈ 3.33 µM); MIC (Streptococcus pyogenes [14]): > 128 µg/mL; MIC (Streptococcus pneumoniae [15]): 16 µg/mL (≈ 53.3 µM); MIC (Proteus mirabilis): 64 µg/mL (≈ 213 µM); MIC (Enterococcus faecalis): 2 µg/mL (≈ 6.66 µM); MIC (Staphylococcus aureus [23]): 0.125 µg/mL (≈ 0.416 µM); MIC (Enterobacter cloacae [24]): 0.5 µg/mL (≈ 1.67 µM); MIC (Proteus vulgaris [25]): 0.5 µg/mL (≈ 1.67 µM); MIC (Pseudomonas aeruginosa [26]): 64 µg/mL (≈ 213 µM)
CCn1cc(C(=O)O)c(=O)c2ccc(C)nc21 [NALIDIXIC ACID]	8 µg/mL (≈ 34.4 µM)	2 µg/mL (≈ 8.61 µM)	128 µg/mL (≈ 551 µM)	128 µg/mL (≈ 551 µM)	32 µg/mL (≈ 138 µM)	128 µg/mL (≈ 551 µM)		MIC (Escherichia coli [27]): 4 µg/mL (≈ 17.2 µM)
CCn1cc(C(=O)O)c(=O)c2cc3c(cc21)OCO3 [OXOLINIC ACID]	2 µg/mL (≈ 7.66 µM)		> 128 µg/mL	> 128 µg/mL		64 µg/mL (≈ 245 µM)		MIC (Pseudomonas aeruginosa [1]): 4 µg/mL (≈ 15.3 µM); MIC (Escherichia coli [27]): 0.25 µg/mL (≈ 0.957 µM); MIC (Proteus vulgaris [28]): 0.063 µg/mL (≈ 0.241 µM); MIC (Enterobacter cloacae [29]): 0.5 µg/mL (≈ 1.91 µM)
